Here are results for five substances from PMC11261775 (eBioMedicine, 2024).

Data set [1] deals with rhodamine-labeled peptide p300 PROTAC drug. Put plainly: fluorescence polarisation.
The next data set relates to NE1.3 and H660 cells. Put plainly: Apoptosis detection by flow cytometry. It counts as cell-based. The note with it: 24 h. The procedure, abridged:
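NE1.3 cells were grown in medium with 10% androgen-removed FBS. H660 cells were grown in RPMI 1640 with 5% FBS, insulin, transferrin, selenite, hydrocortisone, β-estradiol and 4 mM final L-glutamine. Cells were seeded at 3 × 10⁵ cells/ml in 6-well plates and exposed for 24 h to test compound, untreated, nano vehicle or peptide controls. They were processed with an apoptosis detection kit per protocol and analysed on a FACSCalibur flow cytometer.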

In another data set the test system is C4-2 and PC-3 cells. The data set is described as follows: Apoptosis detection by flow cytometry. The format is cell-based, human. The conditions noted are these: high concentrations, 24 h. The procedure, abridged:
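Cells were plated at 3 × 10⁵ cells/ml in 6-well plates. Treatment ran 24 h with test compound alongside untreated, nano vehicle and free peptide controls. Cells were harvested, stained with an apoptosis detection kit per its protocol and analysed on a FACSCalibur flow cytometer.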
A general note: Flow cytometry measures light scatter and fluorescence of single cells or particles in a stream.

For a further data set, the system named is p53. Put plainly: Immunoblotting of p53 and downstream proteins. The format is cell-based. The note with it: C4-2 and CWR22Rv1 cells, 1μM. The gist of the method: (§1)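 Drug treatment lasted 24 h unless otherwise stated. Cells were PBS-washed, lysed, and lysates spun at 13,000×g for 15 min at 4 °C, then BCA-quantified and boiled 5 min. Equal protein was run on 6–10% Tris-glycine SDS-PAGE and transferred to PVDF. Membranes were blocked 1 h in 5% milk, incubated with primary antibody (in 3% BSA/TBST) overnight at 4 °C, then secondary antibody 1 h at room temperature. Detection was by ECL.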

In another data set the test system is PC-3 xenografts. Put plainly: PC-3 xenograft mouse model. The format is in vivo, BALB/c nude mice. The procedure, abridged: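 Twenty-five male 4-week-old BALB/c nude mice were randomised into 5 groups of 5 and received 8 × 10⁶ PC-3 cells s.c. into the right shoulder. Dosing began once tumours reached about 200 mm³, about 3 weeks later. Mice received PBS, peptide control, nano vehicle, test compound or a reference inhibitor at 5 mg/kg i.p. every other day for 18 days. Volume was calculated as length × width²/2. Tumours and organs went to H&E, Ki-67 and TUNEL staining. Mean ± SD, t-test.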

Data set [2] relates to prostate cancer cells. Put plainly: Wound healing and transwell invasion assays. It counts as cell-based. The note with it: wound healing 24 h and 48 h; transwell 36 h. The gist of the method:
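For wound healing, confluent PC3 and DU145 monolayers were scratched with a 200 μl tip and rinsed with PBS. Test compound was added in serum-free medium, and wounds were photographed at 24 h and 48 h.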

The subject of a further data set is CWR22Rv1 xenografts. The data set is described as follows: CWR22Rv1 xenograft mouse model. The format is in vivo, BALB/c nude mice. The gist of the method:
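Thirty-five male 4-week-old BALB/c nude mice were randomised into 7 groups of 5. Each received 6 × 10⁶ 22Rv1 cells mixed 1:1 with Matrigel, injected s.c. into the right shoulder. After tumours formed, dosing was i.p. every other day for 21 days, with reference agents also at 5 mg/kg. Volume was calculated as length × width²/2. Tumours went to H&E or IHC, scored as intensity (0–3) × positive-cell percentage grade (1–4).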

For data set [3], the system named is prostate cancer cells. The data set is described as follows: Cell internalization by confocal microscopy and flow cytometer. The format is cell-based. The note with it: 500 nM rhodamine-labeled drug. The procedure, abridged: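 C4-2 cells were incubated with 500 nM rhodamine-labelled test compound, and nuclei were stained with DAPI. Imaging was by confocal microscopy, with identical excitation wavelength and detector gain for all images.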

In data set [4] the test system is prostate cancer cells (PC-3, DU145, C4-2, CWR22Rv1). The data set is described as follows: Colony formation assay. The format is cell-based. The note with it: 20 days treatment. The gist of the method: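 Cells were plated in 6-well plates and allowed to attach for 48 h. They were then treated with graded concentrations of test compound for 20 days. Wells were PBS-washed, fixed 30 min in 4% paraformaldehyde and stained 30 min with 0.1% crystal violet. Colonies were counted from images.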

Data set [5] concerns the target p300/MDM2 binding in 293T cells (Homo sapiens, UniProt Q00987+Q09472). Put plainly: Co-immunoprecipitation of p300 and MDM2. It counts as cell-based. The conditions noted are these: 293T cells transfected with HA-p300 or Flag-MDM2. The procedure, abridged: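 293T cells were transfected with HA-p300 or Flag-MDM2 plasmids. They were lysed 15 min on ice in IP buffer with protease and phosphatase inhibitors, then spun at 13,000×g for 15 min at 4 °C. Supernatants were incubated with anti-HA agarose beads for 12 h at 4 °C, with or without test compound. Beads were washed, boiled 5 min in loading buffer and analysed by Western blot.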

Another data set addresses CBP (Homo sapiens, UniProt Q92793). The data set is described as follows: Immunoblotting of CBP in prostate cancer cells. The format is cell-based. The conditions noted are these: immunoblot. The gist of the method: as §1
A general note: Immunoblotting shows a protein as a band on a membrane.

For the next data set, the target named is p300 (Homo sapiens, UniProt Q09472). The data set is described as follows: Immunoblotting of p300 degradation in prostate cancer cells. The format is cell-based. The note with it: for p300 degradation in prostate cancer cells: immunoblot, 24 h. The gist of the method:
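AR-positive and AR-negative prostate cancer cells were exposed for 24 h to a range of concentrations of the test compound (Se-nanoparticle-loaded peptide PROTAC). Cells were PBS-washed three times before harvest and lysates were immunoblotted for p300. Secondary antibody was applied for 1 h at room temperature, with 3 × 5 min TBST washes. Detection was by ECL chemiluminescence.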

Data set [6] is described as follows: Biodistribution by fluorescence imaging. The note with it: rhodamine-labeled drug, i.p., PC-3 xenograft models, 0-72 h. It counts as in vivo, mice. The gist of the method: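 Tumour-bearing mice received rhodamine B-labelled test compound i.p., with injections timed to give exposures of 0, 12, 24, 48 and 72 h. Mice were then euthanised. Heart, liver, spleen, lungs and kidneys were excised and imaged at once on a small-animal in vivo fluorescence system. Distribution was scored by fluorescence intensity.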

The subject of data set [7] is prostate cancer cells (C4-2, CWR22Rv1, PC-3, DU145). The data set is described as follows: Cell viability assay, AR-positive and AR-negative prostate cancer cells. The note with it: 48 h treatment. It counts as cell-based. The procedure, abridged:
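Cells were seeded in 96-well plates in multiple wells and allowed to adhere. They were then exposed for 48 h to graded concentrations of test compound, nano vehicle (Se nanoparticles without peptide) or free peptide. CCK-8 reagent was added for 2 h, then absorbance was read at 450 nm. Data were normalised to the untreated group and given as mean ± SD.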

Chain of p300 (Q09472 whole entry): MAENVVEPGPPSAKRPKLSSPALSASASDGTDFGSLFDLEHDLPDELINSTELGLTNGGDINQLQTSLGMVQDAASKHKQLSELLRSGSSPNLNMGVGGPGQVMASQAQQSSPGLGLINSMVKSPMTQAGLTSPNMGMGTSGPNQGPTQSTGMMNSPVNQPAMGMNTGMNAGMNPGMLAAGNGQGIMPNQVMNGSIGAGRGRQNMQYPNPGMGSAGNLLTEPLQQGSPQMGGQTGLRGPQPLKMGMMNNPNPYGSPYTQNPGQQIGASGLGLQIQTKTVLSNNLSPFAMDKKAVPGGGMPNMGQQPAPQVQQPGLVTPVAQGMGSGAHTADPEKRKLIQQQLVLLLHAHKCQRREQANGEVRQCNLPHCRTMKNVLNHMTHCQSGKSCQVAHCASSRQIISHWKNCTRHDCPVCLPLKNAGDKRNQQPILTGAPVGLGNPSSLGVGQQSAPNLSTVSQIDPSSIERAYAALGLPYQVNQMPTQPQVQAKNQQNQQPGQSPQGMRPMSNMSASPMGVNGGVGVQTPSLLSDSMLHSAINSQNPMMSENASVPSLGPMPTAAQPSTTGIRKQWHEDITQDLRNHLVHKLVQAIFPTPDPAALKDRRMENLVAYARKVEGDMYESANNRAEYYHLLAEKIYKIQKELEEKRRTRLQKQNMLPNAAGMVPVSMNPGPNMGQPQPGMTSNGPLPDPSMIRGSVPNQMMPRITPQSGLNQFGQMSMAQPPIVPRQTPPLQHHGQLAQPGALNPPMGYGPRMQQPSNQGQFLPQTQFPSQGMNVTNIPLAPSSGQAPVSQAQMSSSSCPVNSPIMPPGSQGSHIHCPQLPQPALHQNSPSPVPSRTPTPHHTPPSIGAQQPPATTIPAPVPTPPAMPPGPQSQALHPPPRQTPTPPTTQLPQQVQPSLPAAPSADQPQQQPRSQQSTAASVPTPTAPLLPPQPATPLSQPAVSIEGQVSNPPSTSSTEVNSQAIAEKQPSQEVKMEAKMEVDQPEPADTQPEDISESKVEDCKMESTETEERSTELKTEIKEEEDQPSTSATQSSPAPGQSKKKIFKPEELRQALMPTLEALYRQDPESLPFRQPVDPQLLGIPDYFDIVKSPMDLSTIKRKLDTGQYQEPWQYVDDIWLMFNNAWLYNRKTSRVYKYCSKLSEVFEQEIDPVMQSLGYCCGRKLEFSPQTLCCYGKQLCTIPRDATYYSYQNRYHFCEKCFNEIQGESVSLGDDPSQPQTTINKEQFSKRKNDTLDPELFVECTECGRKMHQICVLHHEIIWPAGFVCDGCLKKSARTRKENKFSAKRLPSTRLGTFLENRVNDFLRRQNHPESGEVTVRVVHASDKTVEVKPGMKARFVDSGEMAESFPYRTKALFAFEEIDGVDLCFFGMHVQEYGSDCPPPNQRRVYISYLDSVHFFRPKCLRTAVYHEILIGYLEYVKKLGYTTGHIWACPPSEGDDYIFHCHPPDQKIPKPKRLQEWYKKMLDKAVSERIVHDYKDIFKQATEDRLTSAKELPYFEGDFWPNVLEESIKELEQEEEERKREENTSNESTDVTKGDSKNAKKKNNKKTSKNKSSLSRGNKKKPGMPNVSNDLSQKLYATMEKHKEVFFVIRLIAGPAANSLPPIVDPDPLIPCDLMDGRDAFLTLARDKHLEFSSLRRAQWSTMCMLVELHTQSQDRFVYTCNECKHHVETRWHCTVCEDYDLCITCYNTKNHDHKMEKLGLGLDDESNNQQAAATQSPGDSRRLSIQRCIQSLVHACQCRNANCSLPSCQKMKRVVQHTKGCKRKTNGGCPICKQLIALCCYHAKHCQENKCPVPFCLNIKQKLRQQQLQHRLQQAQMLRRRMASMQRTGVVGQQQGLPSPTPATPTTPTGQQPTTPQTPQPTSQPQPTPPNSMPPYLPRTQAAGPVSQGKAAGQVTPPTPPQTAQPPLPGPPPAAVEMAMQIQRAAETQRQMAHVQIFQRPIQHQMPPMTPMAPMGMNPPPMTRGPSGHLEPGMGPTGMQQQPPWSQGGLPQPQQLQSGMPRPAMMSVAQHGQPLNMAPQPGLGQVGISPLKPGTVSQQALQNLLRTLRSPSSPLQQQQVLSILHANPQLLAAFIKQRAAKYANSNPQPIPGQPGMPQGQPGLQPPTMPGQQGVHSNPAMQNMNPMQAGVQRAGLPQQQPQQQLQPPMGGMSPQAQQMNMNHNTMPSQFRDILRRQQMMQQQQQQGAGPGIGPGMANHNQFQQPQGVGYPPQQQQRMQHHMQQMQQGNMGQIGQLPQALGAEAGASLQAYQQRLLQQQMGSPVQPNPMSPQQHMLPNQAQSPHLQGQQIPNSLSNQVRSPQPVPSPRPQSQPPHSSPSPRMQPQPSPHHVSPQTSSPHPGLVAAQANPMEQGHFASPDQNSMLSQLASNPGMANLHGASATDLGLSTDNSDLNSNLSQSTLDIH
Chain of CBP (Q92793 whole entry): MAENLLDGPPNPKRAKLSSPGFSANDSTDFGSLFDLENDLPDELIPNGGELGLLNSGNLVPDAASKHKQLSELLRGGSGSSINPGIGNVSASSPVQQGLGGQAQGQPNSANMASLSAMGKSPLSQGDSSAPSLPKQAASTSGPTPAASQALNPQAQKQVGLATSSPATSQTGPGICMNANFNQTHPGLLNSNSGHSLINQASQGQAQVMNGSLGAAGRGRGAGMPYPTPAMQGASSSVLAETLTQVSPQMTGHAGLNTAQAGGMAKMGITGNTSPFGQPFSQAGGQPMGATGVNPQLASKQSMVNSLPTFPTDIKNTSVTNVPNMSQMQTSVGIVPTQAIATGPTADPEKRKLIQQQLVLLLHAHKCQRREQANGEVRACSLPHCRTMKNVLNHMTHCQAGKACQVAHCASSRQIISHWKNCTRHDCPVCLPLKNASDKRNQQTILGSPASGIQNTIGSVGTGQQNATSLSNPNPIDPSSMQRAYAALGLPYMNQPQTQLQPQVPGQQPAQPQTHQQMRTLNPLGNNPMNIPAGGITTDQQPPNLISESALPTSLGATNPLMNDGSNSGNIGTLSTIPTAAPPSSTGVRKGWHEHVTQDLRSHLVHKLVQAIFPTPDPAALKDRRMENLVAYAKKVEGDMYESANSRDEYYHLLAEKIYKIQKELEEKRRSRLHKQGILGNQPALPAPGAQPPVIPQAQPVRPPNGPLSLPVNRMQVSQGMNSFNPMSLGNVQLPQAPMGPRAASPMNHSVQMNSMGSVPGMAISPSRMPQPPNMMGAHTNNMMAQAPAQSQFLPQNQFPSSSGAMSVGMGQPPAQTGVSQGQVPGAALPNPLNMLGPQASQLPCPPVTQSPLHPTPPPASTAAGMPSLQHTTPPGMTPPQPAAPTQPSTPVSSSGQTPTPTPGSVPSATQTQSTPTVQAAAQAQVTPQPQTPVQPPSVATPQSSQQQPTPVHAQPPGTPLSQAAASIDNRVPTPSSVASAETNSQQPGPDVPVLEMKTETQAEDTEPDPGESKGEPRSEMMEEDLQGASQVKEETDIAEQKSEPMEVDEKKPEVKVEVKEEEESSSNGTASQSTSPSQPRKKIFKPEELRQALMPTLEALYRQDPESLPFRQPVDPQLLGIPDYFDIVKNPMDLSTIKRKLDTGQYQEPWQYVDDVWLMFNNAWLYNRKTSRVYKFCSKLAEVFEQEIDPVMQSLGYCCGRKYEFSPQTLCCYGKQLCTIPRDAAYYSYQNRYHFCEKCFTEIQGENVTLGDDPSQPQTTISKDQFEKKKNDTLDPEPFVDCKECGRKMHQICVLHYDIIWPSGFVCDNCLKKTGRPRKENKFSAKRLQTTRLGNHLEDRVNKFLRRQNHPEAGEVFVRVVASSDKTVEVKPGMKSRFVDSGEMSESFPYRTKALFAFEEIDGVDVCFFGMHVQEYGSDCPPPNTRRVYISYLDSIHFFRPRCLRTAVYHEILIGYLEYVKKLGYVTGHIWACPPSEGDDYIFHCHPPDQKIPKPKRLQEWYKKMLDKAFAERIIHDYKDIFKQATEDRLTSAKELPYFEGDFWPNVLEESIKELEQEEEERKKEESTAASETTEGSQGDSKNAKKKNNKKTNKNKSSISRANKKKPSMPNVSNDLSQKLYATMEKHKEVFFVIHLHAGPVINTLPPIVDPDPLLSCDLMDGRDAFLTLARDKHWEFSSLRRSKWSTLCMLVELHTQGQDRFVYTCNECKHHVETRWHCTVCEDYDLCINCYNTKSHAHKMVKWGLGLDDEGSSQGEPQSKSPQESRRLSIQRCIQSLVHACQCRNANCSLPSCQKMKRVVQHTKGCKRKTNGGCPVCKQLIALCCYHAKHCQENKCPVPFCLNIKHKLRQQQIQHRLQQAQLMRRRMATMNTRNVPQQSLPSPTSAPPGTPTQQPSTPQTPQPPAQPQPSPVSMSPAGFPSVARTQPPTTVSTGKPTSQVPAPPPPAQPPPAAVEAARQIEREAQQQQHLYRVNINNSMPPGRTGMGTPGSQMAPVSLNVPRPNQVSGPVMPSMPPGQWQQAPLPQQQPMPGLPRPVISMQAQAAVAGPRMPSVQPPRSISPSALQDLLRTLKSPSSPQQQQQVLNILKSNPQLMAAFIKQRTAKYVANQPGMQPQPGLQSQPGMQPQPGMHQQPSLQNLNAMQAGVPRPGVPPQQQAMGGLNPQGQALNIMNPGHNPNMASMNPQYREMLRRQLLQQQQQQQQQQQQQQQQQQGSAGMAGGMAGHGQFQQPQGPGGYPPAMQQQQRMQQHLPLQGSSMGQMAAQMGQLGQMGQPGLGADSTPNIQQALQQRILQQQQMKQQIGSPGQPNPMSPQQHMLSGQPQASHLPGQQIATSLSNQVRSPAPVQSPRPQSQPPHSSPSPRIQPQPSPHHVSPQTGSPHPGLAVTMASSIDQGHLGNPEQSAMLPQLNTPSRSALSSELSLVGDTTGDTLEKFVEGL

As usually defined, the Kd is the free concentration of one partner at which half of the binding sites on the other are occupied at equilibrium, for simple one-to-one binding. As for p300 CH1 domain (domain or fragment), the Kd in data set [1] was determined as 78.3 nM.
Consider “CPWIWDGDNKDDNSTDGGGSGGGTSFEQFWAWLWP [p300 PROTAC drug]”, for which the “Apoptosis induction, NEPC cells” value in the data set on NE1.3 and H660 cells is given as “effectively induced apoptosis”. The “Apoptosis induction, AR-positive and AR-negative cell lines” value in the data set with C4-2 and PC-3 cells is listed as “effectively induced apoptosis”. For the same substance, the “Protein level of p53 and downstream proteins” value in the data set with p53 was “effectively increased the protein level of p53 and its downstream proteins”. Further, the “Effect on PC-3 tumor growth” value in the data set on PC-3 xenografts (5 mg/kg i.p. every 2 days for 18 days, n = 5 per group) was “significant efficacy in vivo”. Besides, in the data set with PC-3 xenografts (same dose, 5 mg/kg), the “Efficacy relative to I-CBP112, PC-3 model” value is on record as “better efficacy compared to small molecular p300/CBP inhibitor I-CBP112 at the same dose”. Further, the Migration and invasion result in the data set with prostate cancer cells [2] was “effectively inhibit the migration and invasion”. The “Effect on CWR22Rv1 tumor growth” value in the data set with CWR22Rv1 xenografts (5 mg/kg i.p. every other day for 21 days, n = 5 per group) is reported as “significant efficacy in vivo”. The “IHC of CWR22Rv1 tumors (p300, AR, Ki-67, TUNEL)” value with CWR22Rv1 xenografts (5 mg/kg i.p., n = 5) was “effectively degraded the p300, AR and Ki-67, and effectively induced the increase of tumor apoptosis”. In the data set on CWR22Rv1 xenografts (all at 5 mg/kg i.p. every other day), the “Efficacy relative to comparator drugs, CWR22Rv1 model” value is “better efficacy compared with I-CBP112, dCBP-1, and JQAD1”. Also, the Cell internalization result in the data set with prostate cancer cells [3] is “internalization of the p300 PROTAC drug in a time-dependent manner”. Besides, the Colony formation result in data set [4] is reported as “effectively inhibited colony formation”. Moreover, in data set [5], the “Binding of p300 to MDM2 in presence of drug” value is “significantly enhanced”. Moreover, on CBP, the “Reduction of CBP in prostate cancer cells” value was “notably weaker compared to its effect on p300”. Besides, the “Concentration eliminating the p300 protein” value on p300 (different prostate cancer cell lines) is “under 1 μM”. For the same substance, the “p300 degradation in prostate cancer cells” value on p300 is listed as “effectively degraded p300”. For the same substance, the Biodistribution result in [6] is “accumulated within the tumor”.
“MDM2 N-terminal domain (domain or fragment)”: the Kd in data set [1] was found to be 101 nM.
As for “CPWIWDGDNKDDNSTDGGGSGGGTSFEQFWAWLWP [free peptide control]”, in data set [7], the “Toxicity in prostate cancer cells (cell viability)” value is “no toxicity”.
JQAD1 [reference compound]: the “p300 degradation in prostate cancer cells” value at p300 was “poor performance”.
